Calls of active or inactive are those of the source. The rule behind the calls is not given here.
How the values were obtained:
MCF7 [1] = assay: Induction of apoptosis in human MCF7 ER-positive cells assessed as increase in Bax expression levels at 50 to 100 uM after 24 hrs by Western blot analysis; assay type: functional, cell-based
How it was run: (§1)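 Western blot of whole cells after 24 h exposure (MCF-7 at 50 or 100; MDA-MB-231 at 25 or 50). Probed for cleavage of caspase-8, -9, -3 and PARP, and for Bax and Bcl-2 expression. The Bax:Bcl-2 ratio is derived from the same blots.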

MDA-MB-231 [2] = assay: Cytotoxicity against human MDA-MB-231 ER-negative cells assessed as decrease in cell viability at 5 to 100 uM after 24 hrs by EZ-Cytox assay; assay type: functional, cell-based
MDA-MB-231 [3] = assay: Induction of apoptosis in human MDA-MB-231 ER-negative cells assessed as increase in PARP levels at 25 to 50 uM after 24 hrs by Western blot analysis; assay type: functional, cell-based; how it was run: as §1
MDA-MB-231 [4] = assay: Induction of apoptosis in human MDA-MB-231 ER-negative cells at 50 uM after 24 hrs by Annexin-V/propidium iodide staining-based cytometry relative to control; assay type: functional
How it was run: (§2)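 Cells exposed 24 h (MCF-7 at 50 or 100; MDA-MB-231 at 25 or 50), then stained with Alexa Fluor 488 annexin V conjugate for externalized phosphatidylserine and examined by fluorescence imaging. The read-out is the percentage of annexin-V-positive cells in a total cell count.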

MCF7 [5] = assay: Induction of apoptosis in human MCF7 ER-positive cells assessed as increase in Bax to Bcl-2 ratio at 50 to 100 uM after 24 hrs by Western blot analysis
MCF7 [6] = assay: Cytotoxicity against human MCF7 ER-positive cells assessed as decrease in cell viability after 24 hrs by EZ-Cytox assay; assay type: functional, cell-based
MDA-MB-231 [7] = assay: Induction of apoptosis in human MDA-MB-231 ER-negative cells assessed as increase in cleaved caspase-8 levels at 25 to 50 uM after 24 hrs by Western blot analysis; assay type: functional, cell-based; how it was run: as §1
MCF7 [8] = assay: Cytotoxicity against human MCF7 ER-positive cells assessed as decrease in cell viability at 5 to 100 uM after 24 hrs by EZ-Cytox assay; assay type: functional, cell-based
MCF7 [9] = assay: Induction of apoptosis in human MCF7 ER-positive cells at 100 uM after 24 hrs by Annexin-V/propidium iodide staining-based cytometry relative to control; assay type: functional; how it was run: as §2
MDA-MB-231 [10] = assay: Induction of apoptosis in human MDA-MB-231 ER-negative cells assessed as increase in cleaved caspase-9 levels at 25 to 50 uM after 24 hrs by Western blot analysis; assay type: functional, cell-based; how it was run: as §1
MCF7 [11] = assay: Induction of apoptosis in human MCF7 ER-positive cells assessed as increase in cleaved caspase-8 levels at 50 to 100 uM after 24 hrs by Western blot analysis; assay type: functional, cell-based; how it was run: as §1
MDA-MB-231 [12] = assay: Cytotoxicity against human MDA-MB-231 ER-negative cells assessed as cell viability at 100 uM after 24 hrs by EZ-Cytox assay relative to control; assay type: functional; conditions: MDA-MB-231, 24 h, read-out: Activity
MCF7 [13] = assay: Cytotoxicity against human MCF7 ER-positive cells assessed as cell viability at 100 uM after 24 hrs by EZ-Cytox assay relative to control; assay type: functional; conditions: MCF7, 24 h, read-out: Activity
MCF7 [14] = assay: Induction of apoptosis in human MCF7 ER-positive cells assessed as increase in cleaved caspase-3 levels at 50 to 100 uM after 24 hrs by Western blot analysis; assay type: functional, cell-based; how it was run: as §1
MDA-MB-231 [15] = assay: Cytotoxicity against human MDA-MB-231 ER-negative cells assessed as decrease in cell viability after 24 hrs by EZ-Cytox assay; assay type: functional, cell-based
MDA-MB-231 [16] = assay: Induction of apoptosis in human MDA-MB-231 ER-negative cells assessed as decrease in Bcl-2 expression levels at 25 to 50 uM after 24 hrs by Western blot analysis; assay type: functional, cell-based; how it was run: as §1
MCF7 [17] = assay: Induction of apoptosis in human MCF7 ER-positive cells assessed as increase in PARP levels at 50 to 100 uM after 24 hrs by Western blot analysis; assay type: functional, cell-based; how it was run: as §1
MDA-MB-231 [18] = assay: Induction of apoptosis in human MDA-MB-231 ER-negative cells assessed as increase in cleaved caspase-3 levels at 25 to 50 uM after 24 hrs by Western blot analysis; assay type: functional, cell-based; how it was run: as §1
MDA-MB-231 [19] = assay: Induction of apoptosis in human MDA-MB-231 ER-negative cells assessed as increase in Bax to Bcl-2 ratio at 25 to 50 uM after 24 hrs by Western blot analysis

O=C(O[C@@H]1O[C@@H]2COC(=O)c3cc(O)c(O)c(O)c3-c3c(cc(O)c(O)c3O)C(=O)O[C@H]2[C@@H]2OC(=O)c3cc(O)c(O)c(O)c3-c3c(cc(O)c(O)c3O)C(=O)O[C@@H]12)c1cc(O)c(O)c(Oc2c(O)c(O)c(O)c3c2C(=O)O[C@H]2[C@@H]4OC(=O)c5cc(O)c(O)c(O)c5-c5c(cc(O)c(O)c5O)C(=O)O[C@H]4[C@@H](OC(=O)c4cc(O)c(O)c(O)c4)O[C@@H]2COC(=O)c2cc(O)c(O)c(O)c2-3)c1
Activity (MCF7 [1]): Active
Activity (MDA-MB-231 [2]): Active
Activity (MDA-MB-231 [3]): Active
Activity (MDA-MB-231 [4]): 40.7%
Bax/Bcl-2 ratio (MCF7 [5]): Active
Activity (MCF7 [6]): Dose-dependent effect
Activity (MDA-MB-231 [7]): Active
Activity (MCF7 [8]): Active
Activity (MCF7 [9]): 33.7%
Activity (MDA-MB-231 [10]): Active
Activity (MCF7 [11]): Active
viability at 100 µM (MDA-MB-231 [12]): 63%
viability at 100 µM (MCF7 [13]): 69%
Activity (MCF7 [14]): Active
Activity (MDA-MB-231 [15]): Dose-dependent effect
Activity (MDA-MB-231 [16]): Active
Activity (MCF7 [17]): Active
Activity (MDA-MB-231 [18]): Active
Bax/Bcl-2 ratio (MDA-MB-231 [19]): Active
